How the values were obtained:
HeLa cells = experiment: cells; format: cell-based, human; conditions: for IC50: Homo sapiens, HeLa, 24 h, read-out: cell-based IC50 (HeLa, μM); for F, activity fold compared to hit compounds, F = IC50(Hit)/IC50(Lead): from HeLa IC50, hit = 6a, 7a or 8a of the same series; for activity improvement compared to gefitinib (fold): HeLa cells, IC50 versus commercial drug gefitinib
HEK293 cells = experiment: CCK8 proliferation inhibition assay, HEK293 normal cells; format: cell-based, human; conditions: for IC50: Homo sapiens, HEK293, read-out: cell-based IC50 (HEK293, μM); for SI = IC50(HEK293)/IC50(HeLa): fold selectivity for cancer cells (HeLa) over normal cells (HEK293)
Method in brief: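 HEK293 and HeLa cells were seeded at 5000 cells/well and grown 24 h at 37 °C, 5% CO2. They were then exposed 24 h to test compound at 1.0–10.0 mg/L in serum-free medium, alongside untreated, DMSO-solvent and gefitinib controls. After a PBS wash and 3 h with CCK8, […]. IC50 came from inhibition relative to control. SI = IC50(HEK293)/IC50(HeLa).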

rhCOX-2 = molecular target: T1, rhCOX-2 (Homo sapiens, UniProt P35354); experiment: COX-2 enzyme-based activity test; format: biochemical
T1 sequence (P35354 18-604): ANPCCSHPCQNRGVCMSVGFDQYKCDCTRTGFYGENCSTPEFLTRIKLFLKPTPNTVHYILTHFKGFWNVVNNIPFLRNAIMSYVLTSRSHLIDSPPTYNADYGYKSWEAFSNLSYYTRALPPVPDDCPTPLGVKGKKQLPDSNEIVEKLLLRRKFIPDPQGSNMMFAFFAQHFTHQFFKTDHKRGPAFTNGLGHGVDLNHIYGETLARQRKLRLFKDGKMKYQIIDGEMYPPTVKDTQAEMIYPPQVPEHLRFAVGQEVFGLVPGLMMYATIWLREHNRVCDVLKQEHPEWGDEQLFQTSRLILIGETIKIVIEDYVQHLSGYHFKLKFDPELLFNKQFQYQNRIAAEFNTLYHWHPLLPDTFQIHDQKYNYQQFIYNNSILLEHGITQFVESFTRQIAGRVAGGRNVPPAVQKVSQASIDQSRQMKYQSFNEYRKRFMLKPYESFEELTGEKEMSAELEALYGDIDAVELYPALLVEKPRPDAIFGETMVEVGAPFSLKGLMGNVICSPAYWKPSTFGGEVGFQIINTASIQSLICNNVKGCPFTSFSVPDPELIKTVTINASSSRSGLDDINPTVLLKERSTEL

Row | IC50 (HeLa cells) | F, activity fold compared to hit compounds, F = IC50(Hit)/IC50(Lead) (HeLa cells) | IC50 (rhCOX-2) | Compound | activity improvement compared to gefitinib (fold) (HeLa cells) | IC50 (HEK293 cells) | SI = IC50(HEK293)/IC50(HeLa) (HEK293 cells)
1 | 4.61 µM | 1.00 | 2.82 µM | CC(C)Cc1ccc(C(C)C(=O)NNC(=O)c2cc3ccccc3oc2=O)cc1 (centres unmarked) [7a, N′-(2-(4-Isobutylphenyl)propanoyl)-2-oxo-2H-chromene-3-carbohydrazide] |  |  | 
2 | 42.7 µM | 0.11 |  | Cc1ccc2oc(=O)c(C(=O)NNC(=O)C(C)c3ccc(CC(C)C)cc3)cc2c1 (centres unmarked) [7b, N′-(2-(4-Isobutylphenyl)propanoyl)-6-methyl-2-oxo-2H-chromene-3-carbohydrazide] |  |  | 
3 | 8.92 µM | 0.52 |  | CC(C)Cc1ccc(C(C)C(=O)NNC(=O)c2cc3ccc(O)cc3oc2=O)cc1 (centres unmarked) [7c, 7-Hydroxy-N′-(2-(4-isobutylphenyl)propanoyl)-2-oxo-2H-chromene-3-carbohydrazide] |  |  | 
4 | 137 µM | 0.03 |  | CC(C)Cc1ccc(C(C)C(=O)NNC(=O)c2cc3cc(Cl)ccc3oc2=O)cc1 (centres unmarked) [7d, 6-Chloro-N′-(2-(4-isobutylphenyl)propanoyl)-2-oxo-2H-chromene-3-carbohydrazide] |  |  | 
5 | 3.68 µM | 1.25 | 0.294 µM | CC(C)Cc1ccc(C(C)C(=O)NNC(=O)c2cc3cc(F)ccc3oc2=O)cc1 (centres unmarked) [7e, 6-Fluoro-N′-(2-(4-isobutylphenyl)propanoyl)-2-oxo-2H-chromene-3-carbohydrazide] |  |  | 
6 | 6.25 µM | 0.74 | 0.982 µM | CC(C)Cc1ccc(C(C)C(=O)NNC(=O)c2cc3cc([N+](=O)[O-])ccc3oc2=O)cc1 (centres unmarked) [7f, N′-(2-(4-Isobutylphenyl)propanoyl)-6-nitro-2-oxo-2H-chromene-3-carbohydrazide] |  |  | 
7 | 0.783 µM | 5.89 |  | CC(C)Cc1ccc(C(C)C(=O)NNC(=O)c2cc3cc(Cl)cc(Cl)c3oc2=O)cc1 (centres unmarked) [7g, 6,8-Dichloro-N′-(2-(4-isobutylphenyl)propanoyl)-2-oxo-2H-chromene-3-carbohydrazide] | approximately 10 fold | 20 µM | 25.49
8 | 0.889 µM | 5.18 |  | CC(C)Cc1ccc(C(C)C(=O)NNC(=O)c2cc3cc(Br)cc(Br)c3oc2=O)cc1 (centres unmarked) [7h, 6,8-Dibromo-N′-(2-(4-isobutylphenyl)propanoyl)-2-oxo-2H-chromene-3-carbohydrazide] |  |  | 
9 | 4.66 µM | 1.00 |  | CC(C)Cc1ccc(C(C)c2nnc(-c3cc4ccccc4oc3=O)o2)cc1 (centres unmarked) [8a, 3-(5-(1-(4-Isobutylphenyl)ethyl)-1,3,4-oxadiazol-2-yl)-2H-chromen-2-one] |  |  | 
10 | 122 µM | 0.04 |  | CC(C)Cc1ccc(C(C)c2nnc(-c3cc4cc(F)ccc4oc3=O)o2)cc1 (centres unmarked) [8b, 6-Fluoro-3-(5-(1-(4-isobutylphenyl)ethyl)-1,3,4-oxadiazol-2-yl)-2H-chromen-2-one] |  |  | 
11 | 82.2 µM | 0.06 |  | CC(C)Cc1ccc(C(C)c2nnc(-c3cc4cc(Cl)ccc4oc3=O)o2)cc1 (centres unmarked) [8c, 6-Chloro-3-(5-(1-(4-isobutylphenyl)ethyl)-1,3,4-oxadiazol-2-yl)-2H-chromen-2-one] |  |  | 
12 | > 200 µM |  |  | CC(C)Cc1ccc(C(C)c2nnc(-c3cc4cc(Cl)cc(Cl)c4oc3=O)o2)cc1 (centres unmarked) [8d, 6,8-Dichloro-3-(5-(1-(4-isobutylphenyl)ethyl)-1,3,4-oxadiazol-2-yl)-2H-chromen-2-one] |  |  | 
13 | > 200 µM |  |  | CC(C)Cc1ccc(C(C)c2nnc(-c3cc4cc(Br)cc(Br)c4oc3=O)o2)cc1 (centres unmarked) [8e, 6,8-Dibromo-3-(5-(1-(4-isobutylphenyl)ethyl)-1,3,4-oxadiazol-2-yl)-2H-chromen-2-one] |  |  | 
14 | 42.3 µM | 0.11 |  | Cc1ccc2oc(=O)c(-c3nnc(C(C)c4ccc(CC(C)C)cc4)o3)cc2c1 (centres unmarked) [8f, 3-(5-(1-(4-Isobutylphenyl)ethyl)-1,3,4-oxadiazol-2-yl)-6-methyl-2H-chromen-2-one] |  |  | 

Further lines, the molecule ahead of its results:

Row | Compound | IC50 (HeLa cells) | F, activity fold compared to hit compounds, F = IC50(Hit)/IC50(Lead) (HeLa cells) | IC50 (rhCOX-2) | activity improvement compared to gefitinib (fold) (HeLa cells) | IC50 (HEK293 cells) | SI = IC50(HEK293)/IC50(HeLa) (HEK293 cells)
15 | C/C(=N\NC(=O)C(C)c1ccc(CC(C)C)cc1)c1cc2ccccc2oc1=O (centres unmarked) [6a, (E)-2-(4-Isobutylphenyl)-N′-(1-(2-oxo-2H-chromen-3-yl)ethylidene)propanehydrazide] | 4.64 µM | 1.00 |  |  |  | 
16 | C/C(=N\NC(=O)C(C)c1ccc(CC(C)C)cc1)c1cc2cc(F)ccc2oc1=O (centres unmarked) [6b, (E)-N′-(1-(6-Fluoro-2-oxo-2H-chromen-3-yl)ethylidene)-2-(4-isobutylphenyl)propanehydrazide] | 2.59 µM | 1.78 |  |  |  | 
17 | C/C(=N\NC(=O)C(C)c1ccc(CC(C)C)cc1)c1cc2cc(Br)cc(Br)c2oc1=O (centres unmarked) [6c, (E)-N′-(1-(6,8-Dibromo-2-oxo-2H-chromen-3-yl)ethylidene)-2-(4-isobutylphenyl)propanehydrazide] | 0.606 µM | 7.61 | 2.67 µM | approximately 10 fold | 32.2 µM | 53.18
18 | C/C(=N\NC(=O)C(C)c1ccc(CC(C)C)cc1)c1cc2ccc(O)cc2oc1=O (centres unmarked) [6d, (E)-N′-(1-(7-Hydroxy-2-oxo-2H-chromen-3-yl)ethylidene)-2-(4-isobutylphenyl)propanehydrazide] | 6.65 µM | 0.69 | 1.04 µM |  |  | 
19 | C/C(=N\NC(=O)C(C)c1ccc(CC(C)C)cc1)c1cc2cc(C)ccc2oc1=O (centres unmarked) [6e, (E)-2-(4-Isobutylphenyl)-N′-(1-(6-methyl-2-oxo-2H-chromen-3-yl)ethylidene)propanehydrazide] | 2.19 µM | 2.11 |  |  |  | 
20 | C/C(=N\NC(=O)C(C)c1ccc(CC(C)C)cc1)c1cc2cc(Cl)cc(Cl)c2oc1=O (centres unmarked) [6f, (E)-N′-(1-(6,8-Dichloro-2-oxo-2H-chromen-3-yl)ethylidene)-2-(4-isobutylphenyl)propanehydrazide] | 4.34 µM | 1.06 | 1.51 µM |  |  | 
21 | C/C(=N\NC(=O)C(C)c1ccc(CC(C)C)cc1)c1cc2cc(Cl)ccc2oc1=O (centres unmarked) [6g, (E)-N′-(1-(6-Chloro-2-oxo-2H-chromen-3-yl)ethylidene)-2-(4-isobutylphenyl)propanehydrazide] | 2.56 µM | 1.80 |  |  |  | 
22 | CC(C)Cc1ccc(C(C)C(=O)O)cc1 (centres unmarked) [ibuprofen, reference compound] | > 200 µM |  |  |  |  | 
